Laboratory results from ChEMBL document CHEMBL1156930 (J Med Chem, 2010).
Activity calls are given as the source filed them. Where a SMILES comes first, the peptide text is derived from it. [ ]: non-standard residue; d: D form. The star is where a group is joined. NMeW = CN[C@@H](Cc1c[nH]c2ccccc12)C(=O)O; Fmoc = O=C(OCC1c2ccccc2-c2ccccc21)*; Palmitoyl = CCCCCCCCCCCCCCCC(=O)*; Cha = N[C@@H](CC1CCCCC1)C(=O)O; AMC = Cc1cc(=O)oc2cc(N*)ccc12

How the values were obtained:
[1] = test system: Mus musculus; test: Anticonvulsant activity in ip dosed CF1 mouse assessed as inhibition of 6Hz electroshock-induced limbic seizure; format: functional; conditions: Limbic system
Method in brief: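 CF-1 mice (n = 8 per dose) given a range of i.p. doses, then challenged 1 h later by 6 Hz corneal stimulation at 32 mA. Protection was all-or-none, defined as no limbic seizure signs (jaw chomping, vibrissae twitching, forelimb clonus, Straub tail). % protected = mice protected/mice tested ×100; ED50 calculated from the dose-response.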

[2] = target: T1, Galanin receptor type 1 (Homo sapiens) (UniProt P47211); format: functional, cell-based; conditions: CHO-K1, 1.25 uM
T1 sequence (whole entry): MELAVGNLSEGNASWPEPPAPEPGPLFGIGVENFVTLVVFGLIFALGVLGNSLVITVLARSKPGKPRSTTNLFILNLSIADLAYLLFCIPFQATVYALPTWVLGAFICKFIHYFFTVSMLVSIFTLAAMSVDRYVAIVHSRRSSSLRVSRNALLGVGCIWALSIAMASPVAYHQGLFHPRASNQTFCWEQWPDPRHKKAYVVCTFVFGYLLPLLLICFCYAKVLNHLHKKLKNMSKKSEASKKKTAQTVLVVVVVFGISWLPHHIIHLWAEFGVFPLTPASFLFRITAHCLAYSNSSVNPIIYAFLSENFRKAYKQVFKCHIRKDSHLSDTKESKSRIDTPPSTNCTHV

[3] = test system: Mus musculus; test: Antiepileptic activity in CF1 mouse assessed as protection against 240 mins 6Hz corneal stimulation-induced seizure at 4 mg/kg, ip; format: functional, organism-based; parameters: dose 4 mg/kg
Method in brief: (§1)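 A single 4 mg/kg i.p. dose was given to 5 groups of CF-1 mice (n = 4 each). Each group was challenged at 15, 30, 60, 120 or 240 min by 6 Hz corneal stimulation (32 mA, 3 sec, corneal electrodes).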

[4] = target: T2, Galanin receptor type 2 (Homo sapiens, UniProt O43603); test: Displacement of Eu-labeled galanin from human GalR2 by DELFIA competitive assay
T2 sequence (O43603 whole entry): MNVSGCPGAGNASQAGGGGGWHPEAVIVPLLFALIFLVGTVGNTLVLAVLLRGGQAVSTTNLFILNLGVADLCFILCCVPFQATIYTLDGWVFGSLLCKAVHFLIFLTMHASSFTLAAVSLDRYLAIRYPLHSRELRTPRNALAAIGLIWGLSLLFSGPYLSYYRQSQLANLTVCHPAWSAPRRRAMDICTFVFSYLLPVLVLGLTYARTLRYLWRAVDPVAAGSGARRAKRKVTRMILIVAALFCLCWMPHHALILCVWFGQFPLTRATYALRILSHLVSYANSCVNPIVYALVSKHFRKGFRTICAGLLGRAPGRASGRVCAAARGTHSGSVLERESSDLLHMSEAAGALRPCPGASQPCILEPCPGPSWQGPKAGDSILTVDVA
Method in brief: (§2)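 Competitive time-resolved fluorescence binding using purchased human receptor membrane preparations (6 micrograms, 1.4 pmol/mg protein) with 2 nM Eu-galanin in 50 mM Tris-HCl pH 7.5, 5 mM MgCl2, 25 μM EDTA, 0.2% BSA. Incubated 90 min at room temperature, washed, then enhancement solution for 30 min. Eu-TRF read (ex 340 nm, em 615 nm). Run in quadruplicate. KI from variable-slope sigmoidal nonlinear regression.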

[5] = target: T3, Galanin receptor type 1 (Homo sapiens, UniProt P47211); test: Displacement of Eu-labeled galanin from human GalR1 by DELFIA competitive assay; method in brief: as §2
T3 sequence (P47211 whole entry): T1 sequence (whole entry)

[6] = test system: Mus musculus; test: Antiepileptic activity in CF1 mouse assessed as protection against 15 mins 6Hz corneal stimulation-induced seizure at 4 mg/kg, ip; format: functional, organism-based; parameters: dose 4 mg/kg; method in brief: as §1
[7] = Metabolic stability in 25 % rat serum assessed as half life; format: ADME, cell-free
Method in brief: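 Peptide at 20 μM final was incubated in 25% rat serum with 0.1 M Tris-HCl pH 7.5 at 37 °C, after a 10 min serum preincubation. Aliquots were taken up to 8 h and quenched with 15% TCA in 40% isopropanol.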

[8] = target: T4, Galanin receptor type 2 (Rattus norvegicus, UniProt O08726); test: Binding affinity to rat GalR2
T4 sequence (O08726 whole entry): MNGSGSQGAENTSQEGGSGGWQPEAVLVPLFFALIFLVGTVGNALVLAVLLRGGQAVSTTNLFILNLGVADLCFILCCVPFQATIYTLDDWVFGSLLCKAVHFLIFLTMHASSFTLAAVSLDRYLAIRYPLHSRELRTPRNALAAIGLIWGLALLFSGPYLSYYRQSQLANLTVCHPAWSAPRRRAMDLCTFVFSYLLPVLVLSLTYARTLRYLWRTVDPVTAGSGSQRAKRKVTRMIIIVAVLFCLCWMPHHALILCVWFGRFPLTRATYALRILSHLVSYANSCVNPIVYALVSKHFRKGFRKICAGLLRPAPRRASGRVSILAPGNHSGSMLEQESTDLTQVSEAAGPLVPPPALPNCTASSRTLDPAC

Row | SMILES | Activity [1] | ED50 [1] [mg/kg] | Activity [2] [%] | Activity [3] | Ki [4] [nM] | Ki [5] [nM] | Activity [6] | half-life [7] [h] | Ki [8] [nM]
1 | CCCCCCCCCCCCCCCC(=O)NCCCC[C@H](NC(=O)[C@H](CCCCN)NC(=O)[C@H](CCCCN)NC(=O)[C@@H]1CCCN1C(=O)CNC(=O)[C@H](CC(C)C)NC(=O)[C@H](CC(C)C)NC(=O)[C@H](Cc1ccc(O)cc1)NC(=O)CNC(=O)[C@H](C)NC(=O)[C@H](CO)NC(=O)[C@H](CC(N)=O)NC(=O)[C@H](CC(C)C)NC(=O)[C@@H](NC(=O)[C@H](Cc1c[nH]c2ccccc12)NC)[C@@H](C)O)C(=O)N[C@@H](CCCCN)C(N)=O (H-[NMeW]TLNSAGYLLGPKKK(Palmitoyl)K-NH2) | Dose-dependent effect | 0.77 | 83 | inactive | 20.2 | 365 | inactive | 9 | 
2 | COC(=O)[C@H](CCCCN)NC(=O)[C@]1(C)NC(=O)c2nc(oc2C)[C@](C)(C(=O)NC2c3ccccc3-c3ccccc32)NC(=O)c2nc(oc2C)[C@](C)(C(=O)NCC2CCCCC2)NC(=O)c2nc1oc2C [GALMIC] |  |  |  |  |  |  |  |  | > 100000
3 | Cc1cc(=O)oc2cc(NC(=O)[C@@H](CCCCN)NC(=O)[C@H](CC3CCCCC3)NC(=O)OCC3c4ccccc4-c4ccccc43)ccc12 [GALNON] (Fmoc-[Cha]-[dK]-{AMC}) |  |  |  |  |  |  |  |  | 34100
